{"source": "ChEMBL document CHEMBL1275329", "about": "“Fruitful adrenergic α(2C)-agonism/α(2A)-antagonism combination to prevent and contrast morphine tolerance and dependence” (J Med Chem, 2010)", "key": {"[1]": {"target": "T1, Alpha-2A adrenergic receptor (Homo sapiens) (UniProt P08913)", "T1 sequence (whole entry)": "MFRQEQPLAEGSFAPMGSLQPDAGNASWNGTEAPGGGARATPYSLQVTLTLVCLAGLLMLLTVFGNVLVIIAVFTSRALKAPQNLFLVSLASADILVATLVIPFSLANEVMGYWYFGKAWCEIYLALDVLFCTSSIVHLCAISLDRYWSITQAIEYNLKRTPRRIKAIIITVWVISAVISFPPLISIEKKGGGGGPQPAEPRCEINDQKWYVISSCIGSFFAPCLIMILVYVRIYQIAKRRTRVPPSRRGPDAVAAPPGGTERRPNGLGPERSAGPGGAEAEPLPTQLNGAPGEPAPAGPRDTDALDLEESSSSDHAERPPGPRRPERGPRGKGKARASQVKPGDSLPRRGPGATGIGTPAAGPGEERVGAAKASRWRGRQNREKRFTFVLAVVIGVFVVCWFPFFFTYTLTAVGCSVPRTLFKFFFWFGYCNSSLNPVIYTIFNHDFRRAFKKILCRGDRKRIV", "experiment": "Antagonist activity at human alpha2A adrenoceptor expressed in CHO cells assessed as effect on agonist-induced extracellular acidification by microphysiometry", "assay_type": "functional, cell-based", "in_short": "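CHO cells stably expressing one human α2-AR subtype were run on the Cytosensor microphysiometer with bicarbonate-free DMEM perfusion. […] Kb = M/(concentration ratio − 1), where the ratio is EC50 with antagonist over EC50 without. Reported as pKb, mean ± SEM of 3–6 experiments.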"}, "[2]": {"target": "T2, Alpha-2C adrenergic receptor (Homo sapiens) (UniProt P18825)", "T2 sequence (whole entry)": "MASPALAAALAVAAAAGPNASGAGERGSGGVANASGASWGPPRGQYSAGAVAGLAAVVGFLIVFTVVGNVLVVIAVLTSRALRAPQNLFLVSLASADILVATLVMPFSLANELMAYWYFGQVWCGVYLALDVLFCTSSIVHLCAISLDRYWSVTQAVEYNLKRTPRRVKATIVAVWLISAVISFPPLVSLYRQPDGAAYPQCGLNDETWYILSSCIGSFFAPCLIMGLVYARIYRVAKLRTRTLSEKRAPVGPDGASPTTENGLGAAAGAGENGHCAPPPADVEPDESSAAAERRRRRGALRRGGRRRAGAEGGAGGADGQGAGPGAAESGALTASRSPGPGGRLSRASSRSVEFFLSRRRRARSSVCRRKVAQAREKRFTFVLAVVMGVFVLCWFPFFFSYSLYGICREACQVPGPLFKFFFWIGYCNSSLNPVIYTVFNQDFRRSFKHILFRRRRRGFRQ", "experiment": "Agonist activity at human Alpha-2C adrenoceptor expressed in CHO cells assessed as induction of extracellular acidification by microphysiometry relative to (-)noradrenaline", "assay_type": "functional, cell-based", "in_short": "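Cytosensor microphysiometry on CHO cells stably expressing one human α2-AR subtype, seeded at 3 × 10⁵ cells/cup and grown 24 h at 37 °C. Cells were perfused with bicarbonate-free DMEM and exposed to agonist for 4 min, with 30 min washes between exposures. The read-out is the change in acidification rate: peak after agonist minus the mean of three prior readings. […] Mean ± SEM, 3–6 experiments.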"}, "Mus musculus [3]": {"test_system": "Mus musculus", "experiment": "Reduction in morphine tolerance acquisition in CD1 mouse assessed as morphine analgesic effect incidence at 0.05 mg/kg, ip administered as single dose 15 mins before last morphine dosing on test day post morphine challenge by radiant heat tail flick test", "assay_type": "functional", "design": "scale not given: the % may be the effect or the level left", "settings": "route intraperitoneal", "in_short": "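Tolerance was induced in male CD-1 mice with morphine 10 mg/kg sc twice daily at 12 h intervals for 5 days. On day 5, test agent 0.05 mg/kg ip was given once, 15 min before the last morphine injection. Tail-flick antinociception was read 30 min after that injection and expressed as %MPE, with day 1 vs day 5 compared.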"}, "Mus musculus [4]": {"test_system": "Mus musculus", "experiment": "Reduction in morphine tolerance acquisition in CD1 mouse assessed as morphine analgesic effect incidence at 0.05 mg/kg, ip bid administered 15 mins before last morphine dosing by radiant heat tail flick test", "assay_type": "functional, organism-based", "design": "dose 0.05 mg/kg"}, "Mus musculus [5]": {"test_system": "Mus musculus", "experiment": "Reduction in morphine dependence expression in CD1 mouse assessed as decrease in expression of naloxone-precipitated withdrawal syndrome at 0.05 mg/kg, ip bid administered 15 mins before last morphine dosing […]", "assay_type": "functional, organism-based", "design": "dose 0.05 mg/kg", "in_short": "(§1)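 In male CD-1 mice, morphine 10 mg/kg sc was given twice daily at 12 h intervals for 6 days, with test agent 0.05 mg/kg ip 15 min before each morphine dose. Jumping was counted, and somatic signs were scored as the sum of rearing, forepaw tremor and teeth chatter. Blind observers; mean ± SEM.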"}, "Mus musculus [6]": {"test_system": "Mus musculus", "experiment": "Reduction in morphine dependence expression in CD1 mouse assessed as decrease in somatic signs at 0.05 mg/kg, ip bid administered 15 mins before last morphine dosing […]", "assay_type": "functional", "design": "scale not given: the % may be the effect or the level left", "settings": "route intraperitoneal", "in_short": "as §1"}, "Mus musculus [7]": {"test_system": "Mus musculus", "experiment": "Reduction in morphine dependence expression in CD1 mouse assessed as decrease in frequency of jumping at 0.05 mg/kg, ip bid administered 15 mins before last morphine dosing […]", "assay_type": "functional", "design": "scale not given: the % may be the effect or the level left", "settings": "route intraperitoneal", "in_short": "as §1"}, "[8]": {"target": "T3, Alpha-2B adrenergic receptor (Homo sapiens) (UniProt P18089)", "T3 sequence (whole entry)": "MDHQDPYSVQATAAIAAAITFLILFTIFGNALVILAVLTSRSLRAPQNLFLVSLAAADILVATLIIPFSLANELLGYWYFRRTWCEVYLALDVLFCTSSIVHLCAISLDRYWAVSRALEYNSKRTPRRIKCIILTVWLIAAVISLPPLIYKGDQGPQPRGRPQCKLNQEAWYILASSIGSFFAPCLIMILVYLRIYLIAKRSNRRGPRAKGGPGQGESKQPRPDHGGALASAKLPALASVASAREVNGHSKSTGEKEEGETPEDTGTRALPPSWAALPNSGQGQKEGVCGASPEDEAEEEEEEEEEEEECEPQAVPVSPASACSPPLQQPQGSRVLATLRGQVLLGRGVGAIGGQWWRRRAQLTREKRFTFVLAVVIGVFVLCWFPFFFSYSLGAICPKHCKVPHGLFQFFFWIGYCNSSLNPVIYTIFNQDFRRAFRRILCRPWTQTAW", "settings": "CHO"}}, "note": "The source made the active and inactive calls. The calls are words filed in the database; no cut-off is given here.", "data": [{"smiles": "C=CCc1ccccc1OC(C)C1=NCCN1", "note": "(racemic) [ALLYPHENYLINE]", "values": [{"measurement": "pKb", "setting": "[1]", "value": 7.4}, {"measurement": "Intrinsic activity", "setting": "[2]", "value": 0.9}, {"measurement": "Activity", "setting": "Mus musculus [3]", "value": 22, "unit": "%"}, {"measurement": "Activity", "setting": "Mus musculus [4]", "value": "Active"}, {"measurement": "Activity", "setting": "Mus musculus [5]", "value": "Active"}, {"measurement": "Activity", "setting": "Mus musculus [6]", "value": 40, "unit": "%"}, {"measurement": "Activity", "setting": "Mus musculus [7]", "value": 80, "unit": "%"}, {"measurement": "pEC50", "setting": "[8]", "value": "inactive"}]}]}
